APJ antagonist = antagonists of human APJ apelin receptor; CHO-K1 APJ beta-arrestin complementation, luminescence; P35414; inhibition, % at 20 µM; actives 0.32% (n = 330,000);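 active means inhibition above about 40% at 20 µM, limit read from the data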;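 further: cells challenged with 10 nM apelin-13 agonist together with compound; plate controls were apelin-13 plus DMSO wells for no effect and DMSO wells lacking apelin-13 for full effect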
EBI2 block = EBI2 (human) antagonism; AID 651636; actives 0.81% (n = 360,000); EBI2 beta-arrestin recruitment, luminescence, 7a,25-OHC stimulated; inhibition, % at 5 µM; P32249; in the data active means inhibition above about 38%;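 further: enzyme fragment complementation signal reports receptor beta-arrestin coupling in cells; 0% = agonist plus DMSO wells and 100% = wells without agonist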
APJ ag = activates the human apelin receptor APJ; P35414; CHO-K1 APJ PathHunter beta-arrestin, luminescence; 0% DMSO wells, 100% apelin; activation, % at 20 µM; actives 0.11% (n = 330,000); AID 2520;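 active means activation more than six SD over the plate average, tested at 20 µM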;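 further: 0% = DMSO alone and 100% = apelin-13 at 10 nM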
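Test system: CHO-K1 APJ beta-arrestin complementation cell line | Compound: Single test compound dose, 20 µM final, 1% DMSO | Incubation: Compound 90 min 25 °C, reagent 1 h | Measured by: beta-gal luminescence | Read-out basis: APJ–arrestin association signal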
CXCR6 block = CXCR6 (human) receptor inhibition. O00574. CHO-K1 PathHunter CXCR6 beta-arrestin, luminescence. inhibition, % at 20 µM. actives 0.36% (n = 360,000); in the data active means inhibition above about 34%, passing the limit was not always enough;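 further: antagonist mode with CXCL16 agonist at 10 nM final; 0% = 10 nM CXCL16 with DMSO and 100% = unstimulated wells without agonist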
CCR6 antagonist = CCR6 (human) receptor antagonism; actives 0.49% (n = 340,000); CHO-K1 CCR6 PathHunter beta-arrestin, luminescence, CCL20-stimulated; P51684; AID 493098; inhibition, % at 20 µM;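 active means compounds whose inhibition of the agonist-driven luminescence signal at 20 µM reaches about 50%, limit read from the data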;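 further: cells stimulated with CCL20 at 14 nM final; plate controls were DMSO with CCL20 for no effect and DMSO without agonist for full effect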
Target sequence (P51684 whole entry, looked up): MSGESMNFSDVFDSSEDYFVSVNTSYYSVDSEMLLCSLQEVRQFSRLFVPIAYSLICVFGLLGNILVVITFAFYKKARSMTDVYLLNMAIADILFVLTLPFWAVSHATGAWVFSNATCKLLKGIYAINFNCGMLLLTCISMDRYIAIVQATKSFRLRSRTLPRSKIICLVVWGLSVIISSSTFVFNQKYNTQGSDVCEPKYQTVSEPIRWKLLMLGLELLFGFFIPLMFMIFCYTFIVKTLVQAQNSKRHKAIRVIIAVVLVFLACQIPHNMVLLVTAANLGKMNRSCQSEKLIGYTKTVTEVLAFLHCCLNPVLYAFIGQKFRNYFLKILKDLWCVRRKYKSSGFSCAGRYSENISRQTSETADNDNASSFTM
APJ antag confirm = APJ receptor antagonism confirmation; shares compounds with APJ antagonist; APJ beta-arrestin recruitment, luminescence, antagonist mode; inhibition, % at 20 µM; actives 66% (n = 950); AID 2766; in the data active means inhibition above about 50%
CXCR6 antag conf = confirmation of human CXCR6 receptor antagonists; shares compounds with CXCR6 block; CHO-K1 CXCR6 PathHunter beta-arrestin, luminescence; inhibition, % at 20 µM; actives 65% (n = 700);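 active means mean inhibition over four retests above 40%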;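 further: receptor stimulated with 10 nM CXCL16 agonist; beta-galactosidase fragment complementation upon beta-arrestin recruitment to receptor; plate controls were CXCL16 plus DMSO for no effect and DMSO without CXCL16 for full effect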
Starred values were filed as active, the others as inactive. This is a sample that favours compounds with a hit; in the whole collection about 1.5% have one here.

Results for COc1cc(-c2ccc3sc(-c4ccsc4)c(C#CCO)c3c2)cc(OC)c1OC ?
APJ antagonist: -5; EBI2 block: -2; APJ ag: 1; CXCR6 block: -11; CCR6 antagonist: -9

Results for CCCNC(=O)C1(C)CCCN(Cc2cccc(Oc3ccccc3)c2)C1 (stereo unspecified) ?
EBI2 block: 11; CXCR6 block: 5

What do the screens show for `COC(=O)c1ccccc1-c1c2ccc(=N)cc-2oc2cc(N)ccc12`?
APJ antagonist: 49*; EBI2 block: 21; APJ ag: -9; CXCR6 block: 45*; CCR6 antagonist: 67*; APJ antag confirm: 75*; CXCR6 antag conf: 62*

What do the screens show for `O=C(/C=C/c1ccc(F)cc1)NC(=S)N1CCN(c2ccccn2)CC1`?
APJ antagonist: 3; EBI2 block: 17; APJ ag: -3; CXCR6 block: 11; CCR6 antagonist: 10

Results for C[C@H](CO)N1C[C@H](C)[C@@H](CN(C)Cc2ccc(Cl)c(Cl)c2)OCc2cnnn2CCCC1=O ?
EBI2 block: -2; CXCR6 block: 8

What do the screens show for `COCCNC(=O)CN(Cc1ccccc1)C(=O)CCC(=O)Nc1nccs1`?
APJ antagonist: 8; EBI2 block: -2; APJ ag: -2; CXCR6 block: 5; CCR6 antagonist: 6

Results for COc1ccccc1CN1C(=NC(=O)CCC2CCCC2)SC2CS(=O)(=O)CC21 (stereo unspecified) ?
APJ antagonist: 47*; EBI2 block: -5; APJ ag: -2; CXCR6 block: -7; CCR6 antagonist: 8; APJ antag confirm: 2

How did CC(=O)Nc1cccc(C(=O)OCC(=O)c2ccc(S(=O)(=O)N3CCCCC3)cc2)c1 do in these assays?
APJ antagonist: 49*; EBI2 block: -8; APJ ag: -18; CXCR6 block: 42*; CCR6 antagonist: 54*; APJ antag confirm: 71*; CXCR6 antag conf: 14

What do the screens show for `Cc1ccccc1CS(=O)(=O)c1ncc(Cl)c(C(=O)Nc2ccc(F)cc2)n1`?
APJ antagonist: 0; EBI2 block: 53*; APJ ag: 0; CXCR6 block: 58*; CXCR6 antag conf: 58*

What do the screens show for `CCc1ccc(N2CCN(S(=O)(=O)CC34CCC(CC3=O)C4(C)C)CC2)cc1` (stereo unspecified)?
APJ antagonist: -9; EBI2 block: -7; APJ ag: 3; CXCR6 block: -3; CCR6 antagonist: -4

Results for COc1cc(C(=O)Nc2ccccc2N2CCOCC2)ccc1OCC(=O)N1CCOCC1 ?
APJ antagonist: 11; EBI2 block: -1; APJ ag: -1; CXCR6 block: 9; CCR6 antagonist: 6

Results for O=C(NNC(=S)Nc1ccccc1)Nc1ccccc1 ?
APJ antagonist: 43*; EBI2 block: -2; APJ ag: -3; CXCR6 block: 71*; CCR6 antagonist: 54*; APJ antag confirm: 39; CXCR6 antag conf: 39

How did CC1(C)CC(=O)C2=C(C1)OC1=C(C(=O)CC(C)(C)C1)C2c1ccc(O)cc1O do in these assays?
APJ antagonist: 52*; EBI2 block: -5; APJ ag: -4; CXCR6 block: 66*; CCR6 antagonist: 93*; APJ antag confirm: 105*; CXCR6 antag conf: 88*

How did O=C1OCC(CO)(CO)N=C1NNc1ccc(Cl)c(Cl)c1 do in these assays?
APJ antagonist: 55*; EBI2 block: 7; APJ ag: -9; CXCR6 block: 24; CCR6 antagonist: 35; APJ antag confirm: 67*

Results for COc1ccc(NC(=O)/C(Cl)=C(/Cl)S(=O)Cc2ccccc2)cn1 (stereo unspecified) ?
APJ antagonist: 86*; EBI2 block: 79*; APJ ag: -10; CXCR6 block: 81*; CCR6 antagonist: 90*; APJ antag confirm: 100*; CXCR6 antag conf: 88*

What do the screens show for `S=C(N/N=C/c1ccccc1)N1CCOCC1`?
APJ antagonist: 48*; EBI2 block: -14; APJ ag: -9; CXCR6 block: 41*; CCR6 antagonist: 68*; APJ antag confirm: 72*; CXCR6 antag conf: 75*

What do the screens show for `C=CCCC(=O)N1C[C@H]2CON(C)[C@H]2C[C@H]1c1ccc(-n2ccnc2)cc1`?
EBI2 block: -6; CXCR6 block: 1

Results for Cc1cc(C)c(S(=O)(=O)Nc2nnc(C(C)C)s2)c(C)c1 ?
APJ antagonist: 13; EBI2 block: -5; APJ ag: 0; CXCR6 block: -12; CCR6 antagonist: 1

Results for CC(=O)NS(=O)(=O)c1ccc(Nc2ccc([N+](=O)[O-])c3nonc23)cc1 ?
APJ antagonist: 45*; EBI2 block: 14; APJ ag: -8; CXCR6 block: 51*; CCR6 antagonist: 55*; APJ antag confirm: 101*; CXCR6 antag conf: 47*

What do the screens show for `COCCNc1nc(NCC2CCCCC2)c2sc(-c3ccccc3)cc2n1`?
EBI2 block: 29; CXCR6 block: -3

What do the screens show for `CC(C)(C)NC(=O)N1CCN(c2ncccc2C(F)(F)F)CC1`?
APJ antagonist: 11; EBI2 block: -14; APJ ag: 1; CXCR6 block: -4; CCR6 antagonist: 11

How did COc1ccc(CNC(C)C23CC4CC(CC(C4)C2)C3)c(OC)c1OC (stereo unspecified) do in these assays?
APJ antagonist: -6; EBI2 block: 1; APJ ag: -1; CXCR6 block: 8; CCR6 antagonist: 1

Results for Oc1cccc2ccc(/C=C/c3cccs3)nc12 ?
APJ antagonist: 53*; EBI2 block: 40*; APJ ag: -8; CXCR6 block: 50*; CCR6 antagonist: 72*; APJ antag confirm: 51*; CXCR6 antag conf: 51*

How did CCCNC(=O)C1(C)CCCN(Cc2ccc(C)cc2)C1 (stereo unspecified) do in these assays?
EBI2 block: 2; CXCR6 block: 0

How did Cc1cccc(NC(NC(=O)Cc2ccccc2)C(Cl)(Cl)Cl)c1 (stereo unspecified) do in these assays?
APJ antagonist: 3; EBI2 block: 17; APJ ag: 2; CXCR6 block: -2; CCR6 antagonist: 15

Results for Cc1cccc(NC(=S)NNc2ncc(C(F)(F)F)cc2Cl)c1 ?
APJ antagonist: 54*; EBI2 block: 22; APJ ag: -2; CXCR6 block: 52*; CCR6 antagonist: 91*; APJ antag confirm: 89*; CXCR6 antag conf: 53*

Results for CCS(=O)(=O)c1ncc(Cl)c(C(=O)Nc2ccc(S(=O)(=O)N3CCC(C)CC3)cc2)n1 ?
APJ antagonist: 71*; EBI2 block: 49*; APJ ag: -7; CXCR6 block: 83*; CCR6 antagonist: 92*; APJ antag confirm: 98*; CXCR6 antag conf: 93*

Results for CC(=O)N1N=C(c2cccs2)CC1c1cccc([N+](=O)[O-])c1 (stereo unspecified) ?
APJ antagonist: 53*; EBI2 block: 25; APJ ag: -8; CXCR6 block: 50*; CCR6 antagonist: 62*; APJ antag confirm: 52*; CXCR6 antag conf: 54*

Screening results as filed in PubChem.
